According to ChEMBL document CHEMBL1909567, “Synthesis and structure-activity relationship studies in translocator protein ligands based on a pyrazolo[3,4-b]quinoline scaffold” (J Med Chem, 2011):

Key:
[1] = target: Translocator protein (Rattus norvegicus, UniProt P16257); test: Displacement of [3H]PK11195 from TSPO in Sprague-Dawley rat brain homogenates after 90 mins by liquid scintillation spectrometry; format: tissue-based
[2] = test system: Rattus norvegicus; test: Antinociceptive activity in rat peripheral mononeuropathy model assessed as decrease in right paw pressure at 50 mg/kg, po after 30 mins by analgesimetry (reference value: 31.3 +/- 2.8 g); format: functional
[3] = test system: Rattus norvegicus; test: Antinociceptive activity in rat peripheral mononeuropathy model assessed as decrease in left paw pressure at 5 mg/kg, po after 30 mins by analgesimetry (reference value: 59.65 +/- 2.6 g); format: functional
[4] = test system: Mus musculus; test: Antianxiety activity in mouse assessed as increase in time spent in illuminated area at 10 mg/kg, po after 30 mins by light/dark box test (reference value: 116.4 +/- 7.5 sec); format: functional
In short: (§1)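 Male mice, housed 15 per cage, placed in the test room 24 h before testing for acclimatization. Drugs were given po in 1% carboxymethylcellulose at 10 mL/kg, 30 min before the light/dark box test. Time spent in the light box (s) was recorded. Values are mean ± SEM of at least 8 mice per group. ANOVA with Fisher's PLSD was used against vehicle.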

[5] = test system: Rattus norvegicus; test: Antinociceptive activity in rat peripheral mononeuropathy model assessed as decrease in left paw pressure at 5 mg/kg, po after 15 mins by analgesimetry (reference value: 63.5 +/- 2.8 g); format: functional
[6] = test system: Rattus norvegicus; test: Antinociceptive activity in rat peripheral mononeuropathy model assessed as decrease in left paw pressure at 50 mg/kg, po after 45 mins by analgesimetry (reference value: 63.0 +/- 2.4 g); format: functional
[7] = test system: Rattus norvegicus; test: Antinociceptive activity in rat peripheral mononeuropathy model assessed as decrease in right paw pressure at 5 mg/kg, po after 30 mins by analgesimetry (reference value: 31.3 +/- 2.8 g); format: functional
[8] = test system: Mus musculus; test: Antianxiety activity in mouse assessed as increase in time spent in illuminated area at 30 mg/kg, po after 30 mins by light/dark box test (reference value: 116.4 +/- 7.5 sec); format: functional; in short: as §1
[9] = test system: Rattus norvegicus; test: Antinociceptive activity in rat peripheral mononeuropathy model assessed as decrease in right paw pressure at 5 mg/kg, po after 45 mins by analgesimetry (reference value: 32.9 +/- 2.6 g); format: functional
[10] = test system: Rattus norvegicus; test: Antinociceptive activity in rat peripheral mononeuropathy model assessed as decrease in right paw pressure at 5 mg/kg, po after 15 mins by analgesimetry (reference value: 34.8 +/- 3.7 g); format: functional
[11] = test system: Rattus norvegicus; test: Antinociceptive activity in rat peripheral mononeuropathy model assessed as decrease in left paw pressure at 50 mg/kg, po after 15 mins by analgesimetry (reference value: 63.5 +/- 2.8 g); format: functional
[12] = test system: Mus musculus; test: Antianxiety activity in mouse assessed as increase in time spent in illuminated area at 3 mg/kg, po after 30 mins by light/dark box test (reference value: 116.4 +/- 7.5 sec); format: functional; in short: as §1
[13] = test system: Rattus norvegicus; test: Antinociceptive activity in rat peripheral mononeuropathy model assessed as decrease in right paw pressure at 50 mg/kg, po after 15 mins by analgesimetry (reference value: 34.8 +/- 3.7 g); format: functional
[14] = test system: Rattus norvegicus; test: Antinociceptive activity in rat peripheral mononeuropathy model assessed as decrease in right paw pressure at 50 mg/kg, po after 45 mins by analgesimetry (reference value: 32.9 +/- 2.6 g); format: functional
[15] = test system: Rattus norvegicus; test: Antinociceptive activity in rat peripheral mononeuropathy model assessed as decrease in left paw pressure at 50 mg/kg, po after 30 mins by analgesimetry (reference value: 59.65 +/- 2.6 g); format: functional
[16] = test system: Rattus norvegicus; test: Antinociceptive activity in rat peripheral mononeuropathy model assessed as decrease in left paw pressure at 5 mg/kg, po after 45 mins by analgesimetry (reference value: 63.0 +/- 2.4 g); format: functional
[17] = test system: Mus musculus; test: Antianxiety activity in mouse assessed as increase in time spent in illuminated area at 1 mg/kg, po by light/dark box test (reference value: 116.4 +/- 7.5 sec); format: functional; in short: as §1

Translocator protein, sequence (P16257 whole entry, looked up): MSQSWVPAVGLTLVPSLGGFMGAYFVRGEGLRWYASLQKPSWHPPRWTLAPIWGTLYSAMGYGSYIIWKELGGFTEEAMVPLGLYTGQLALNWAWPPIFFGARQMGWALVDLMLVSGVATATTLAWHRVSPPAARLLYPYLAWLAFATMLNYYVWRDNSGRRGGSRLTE

## CCCN(CCC)C(=O)Cn1c2nc3ccccc3c(C)c2c(=O)n1-c1ccc(Cl)cc1
[1]
  IC50: 90 nM

## Cc1c2ccccc2nc2c1c(=O)n(-c1ccccc1)n2CC(=O)N(C)c1ccc(Cl)cc1
[2]
  Activity: 44 g
[3]
  Activity: 63.6 g
[4]
  Time: 112.3 s
[5]
  Activity: 57.8 g
[6]
  Activity: 59 g
[7]
  Activity: 35.9 g
[8]
  Time: 107.6 s
[9]
  Activity: 33.4 g
[10]
  Activity: 39.2 g
[11]
  Activity: 61 g
[12]
  Time: 103.8 s
[13]
  Activity: 48.1 g
[14]
  Activity: 37 g
[15]
  Activity: 58 g
[16]
  Activity: 61.4 g
[1]
  IC50: 1.8 nM

## Cc1c2ccccc2nc2c1c(=O)n(-c1ccc(Cl)cc1)n2CC(=O)N(C)c1ccc(Cl)cc1
[2]
  Activity: 49.4 g
[3]
  Activity: 58.4 g
[4]
  Time: 169 s
[5]
  Activity: 61.4 g
[6]
  Activity: 64.8 g
[7]
  Activity: 35.8 g
[17]
  Time: 108.9 s
[9]
  Activity: 32.7 g
[10]
  Activity: 44.8 g
[11]
  Activity: 62.2 g
[12]
  Time: 135.2 s
[13]
  Activity: 56.3 g
[14]
  Activity: 42.5 g
[15]
  Activity: 61.8 g
[16]
  Activity: 63.8 g
[1]
  IC50: 16 nM

## Cc1c2c(=O)n(-c3ccc(F)cc3)nc-2n(CC(=O)N(C)c2ccc(Cl)cc2)c2ccccc12
[1]
  IC50: 0.28 nM

## Cc1c2ccccc2nc2c1c(=O)n(-c1ccccc1)n2CC(=O)N(C)c1ccccc1
[1]
  IC50: 117 nM

## COc1ccc(N(C)C(=O)Cn2c3nc4ccccc4c(C)c3c(=O)n2-c2ccccc2)cc1
[1]
  IC50: 17 nM

## CCCCN(Cc1ccccc1)C(=O)Cn1c2nc3ccccc3c(C)c2c(=O)n1-c1ccccc1
[1]
  IC50: 697 nM

## CN1C(=O)CN=C(c2ccccc2)c2cc(Cl)ccc21 [DIAZEPAM]
[17]
  Time: 171.63 s

## CCCCN(C)C(=O)Cn1c2nn(-c3ccc(F)cc3)c(=O)c-2c(C)c2ccccc21
[1]
  IC50: 0.13 nM

## CCN(Cc1ccccc1)C(=O)Cn1c2nc3ccccc3c(C)c2c(=O)n1-c1ccccc1
[1]
  IC50: 220 nM

## Cc1c2ccccc2nc2c1c(=O)n(-c1ccccc1)n2CC(=O)N(Cc1ccccc1)C(C)C
[1]
  IC50: 304 nM

## CCN(CC)C(=O)Cn1c2nn(-c3ccccc3)c(=O)c-2c(C)c2ccccc21
[1]
  IC50: 0.83 nM

## CCCCN(C)C(=O)Cn1c2nc3ccccc3c(C)c2c(=O)n1-c1ccc(Cl)cc1
[1]
  IC50: 144 nM

## CCCN(CCC)C(=O)Cn1c2nc3ccccc3c(C)c2c(=O)n1-c1ccccc1
[1]
  IC50: 90 nM

## Cc1c2ccccc2nc2c1c(=O)n(-c1ccc(F)cc1)n2CC(=O)N(C)c1ccc(Cl)cc1
[2]
  Activity: 47.2 g
[3]
  Activity: 57.7 g
[4]
  Time: 117.5 s
[5]
  Activity: 58.7 g
[6]
  Activity: 63.1 g
[7]
  Activity: 36.4 g
[8]
  Time: 111.3 s
[9]
  Activity: 36.3 g
[10]
  Activity: 35.6 g
[11]
  Activity: 60.7 g
[12]
  Time: 106.8 s
[13]
  Activity: 49.4 g
[14]
  Activity: 36.3 g
[15]
  Activity: 59.3 g
[16]
  Activity: 64.1 g
[1]
  IC50: 6.8 nM

## Cc1c2ccccc2nc2c1c(=O)n(-c1ccccc1)n2CC(=O)N(Cc1ccccc1)Cc1ccccc1
[1]
  IC50: 3460 nM

## CCN(CC)C(=O)Cn1c2nc3ccccc3c(C)c2c(=O)n1-c1ccc(F)cc1
[1]
  IC50: 2270 nM

## CCN(CC)C(=O)Cn1c2nc3ccccc3c(C)c2c(=O)n1-c1ccccc1
[1]
  IC50: 180 nM

## CCN(Cc1ccccc1)C(=O)Cn1c(=O)n(C)c2cnc(-c3ccccc3)nc21
[4]
  Time: 162.3 s
[17]
  Time: 110.8 s
[12]
  Time: 137.3 s

## CCCCN(C)C(=O)Cn1c2nc3ccccc3c(C)c2c(=O)n1-c1ccc(F)cc1
[1]
  IC50: 110 nM

## CCCN(CCC)C(=O)Cn1c2nc3ccccc3c(C)c2c(=O)n1-c1ccc(F)cc1
[1]
  IC50: 87 nM

## CCCCN(C)C(=O)Cn1c2nn(-c3ccccc3)c(=O)c-2c(C)c2ccccc21
[4]
  Time: 151.5 s
[17]
  Time: 103.7 s
[12]
  Time: 117.4 s
[1]
  IC50: 0.14 nM

## CCCCN(C)C(=O)Cn1c2nc3ccccc3c(C)c2c(=O)n1-c1ccccc1
[1]
  IC50: 65 nM

## Cc1c2ccccc2nc2c1c(=O)n(-c1ccccc1)n2CC(=O)N(C(C)C)C(C)C
[1]
  IC50: 1390 nM

## Cc1c2c(=O)n(-c3ccccc3)nc-2n(CC(=O)N(C)c2ccc(Cl)cc2)c2ccccc12
[1]
  IC50: 0.13 nM

## CCCCN(CCCC)C(=O)Cn1c2nc3ccccc3c(C)c2c(=O)n1-c1ccccc1
[1]
  IC50: 152 nM

## CCCCN(CCCC)C(=O)Cn1c2nn(-c3ccccc3)c(=O)c-2c(C)c2ccccc21
[1]
  IC50: 0.34 nM

## Cc1c2ccccc2nc2c1c(=O)n(-c1ccccc1)n2CC(=O)N(C)Cc1ccccc1
[1]
  IC50: 881 nM
